# Screening data from PubChem BioAssay.
# Compounds with a hit are over-represented: about 3.9% of the library has one in this group of screens.
# FID counter – compounds displacing fluorescent DNA intercalator, primary screen, artefact control for HCV NS3 helicase inhibitor project, biochemical, FID fluorescence; inhibition, % at 7.9 µM; DNA fluorescent intercalator displacement; actives 0.17% (n = 290,000); in the data active = inhibition above about 37%;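 also: higher means more ethidium bromide displaced from hairpin DNA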
# HSF1 inhib – HSF1 inhibitors in luciferase reporter cells, primary screen, cell-based, NIH3T3, luminescence; actives 0.77% (n = 300,000); AID 2098, 2009; activity change, negative = inhibition, % at 7.5 µM (by protocol); NIH3T3-HGL HSE-luciferase, MG132-induced, luminescence 8 h; hits give low values;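 active = more than half of replicate wells show activity change below -50%, luminescence cut by over half; inconclusive = some wells, but at most half, below -50%; inactive = no replicate well below -50%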;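 also: luciferase reports HSF-1 transcriptional activity via heat shock element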
# NS3 helicase inh – inhibitors of HCV NS3 helicase, primary screen, biochemical, Cy5 molecular beacon fluorescence; Hepatitis C virus NS3 helicase; NS3 helicase DNA unwinding; inhibition, % at 10.9 µM; actives 0.56% (n = 290,000);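 active = inhibition above the mean of all tested compounds plus 3 SD, set per campaign, cut at about 35% in these data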
#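 System: NS3 helicase fragment of HCV / Schedule: 1 h at 25 °C / Control set: DMSO alone as 0% and 110 µM thioflavine S as 100% / Reagent: Cy5/quencher beacon DNA duplex and ATP to start / Technique: Cy5 fluorescence / Replication: singlicate / Evaluation: % inhibition of end-to-start signal ratio versus controls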
# HCV core dimer – inhibitors of HCV core protein dimerization, primary screen, biochemical, TR-FRET, high-throughput; TR-FRET GST/Flag-core106 dimerization, 1536-well; inhibition, % at 5 µM; actives 0.33% (n = 300,000); AID 1899, 2009;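 active = inhibition above the mean of all tested compounds plus 3 SD, set per screening campaign, cut at about 45% in these data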
#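 test system = GST/Flag-tagged HCV core106 proteins | probe or stimulus = Eu donor and XL665 acceptor anti-tag antibodies | times = compound-protein-antibody incubation 4 h at 22.5 °C | signal = TR-FRET, excitation 340 nm, emission 617 and 671 nm | measure = percent inhibition of core106 dimerization signal | controls = wells lacking GST-core106 and wells with excess unlabelled core106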
# HSF1 activator – HSF-1 activators, primary screen, NIH3T3-HGL cells, MG132 stress, luminescence, single point | NIH3T3-HGL HSF-1 luciferase reporter, 8 h; 100% = twice DMSO control signal | activation, % at 9 µM | actives 1.7% (n = 300,000) | AID 504408, 2011;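 active = mean replicate activation of at least 50% with a set share of replicates each reaching 50%; inconclusive = only one of those two conditions met; inactive = mean below 50% and too few replicates reaching it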
# HSP90 refold inh – HSP90 inhibitors, primary screen, cell lysate, luminescence; Heat shock protein HSP 90 (rabbit reticulocyte lysate; luciferase refolding); inhibition, % at 5.6 µM; Rabbit reticulocyte lysate, luciferase refolding luminescence, 3 h; actives 0.91% (n = 290,000);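 active = inhibition above the screen-wide mean plus 3 SD, computed separately per campaign, cut at about 16% in these data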;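 also: inhibitors lower the luminescence because luciferase stays unfolded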
# Numbers stand for hits; . = inactive; ? = inconclusive; / = not tested or not shown.
SMILES,FID counter,HSF1 inhib,NS3 helicase inh,HCV core dimer,HSF1 activator,HSP90 refold inh
CN(C)CCc1nc2ccccc2c(=O)n1-c1ccccc1,.,.,.,.,81,.
O=C1NC(=S)NC(=O)C1=Cc1ccc2c(c1)CCN2CCCCl,.,.,.,65.1,.,.
COc1ccc(-c2cc(=Nc3ccccc3)c3cc(C)ccc3o2)cc1,.,.,.,.,66,.
CCC1(C)OC(c2ccccc2)=C/C(=C/C=C2C(=O)NC(=O)NC2=O)O1 (configuration not stated),.,.,.,/,.,.
CC1CCC(NC(=O)CNC(=S)N2CC3CC(C2)c2cccc(=O)n2C3)CC1 (configuration not stated),.,.,.,.,.,.
O=[N+]([O-])c1ccc(N2CCCC2)c2ccncc12,.,-60,.,.,.,.
COC(=O)C(O)(c1c(C)[nH]n(-c2ccccc2)c1=O)C(F)(F)F (configuration not stated),.,.,.,.,.,.
CCn1c(O)c(/C=N/N2CCOCC2)c(=O)n(CC)c1=S,.,.,.,.,.,.
COc1cc2c(cc1OC)-c1c3c(cc4c1[C@@H](C2)N(C)CC4)OCO3,67,.,.,.,.,.
O=[N+]([O-])c1cccc(NP(=O)(Oc2ccccc2)Oc2ccccc2)c1,.,.,.,.,.,.
COc1ccc(-n2c(/C=C/c3ccc(O)cc3)nc3ccccc3c2=O)cc1,.,.,.,.,.,.
CC1=CC2/C=C(\C)CCC(O)C(O)/C=C/C(=O)C23C(=O)NC(CC(C)C)C3C1C (configuration not stated),.,.,.,.,.,.
C=C(CO)CC1CC(O)[C@]2(C)OC3CC4OC5C[C@]6(C)O[C@]7(C)CCC8OC9C[C@]%10(C)OC%11C(C)=CC(=O)OC%11CC%10OC9C[C@@H](C)C8OC7CC6O[C@]5(C)C/C=C\C4OC3CC2O1 (some centres not stated),.,.,.,.,/,.
COc1cc(O)cc2c1C(=O)OC(C)CCCC(=O)CCC/C=C\2 (configuration not stated),.,.,.,.,107.2,.
Nc1ncnc2c1ccn2[C@@H]1O[C@H](CO)[C@@H](O)[C@H]1O,/,-79.0,/,.,.,/
C=CCn1c(O)c(N=Nc2c(C)n(C)n(-c3ccccc3)c2=O)c(=O)[nH]c1=S,.,.,.,.,.,.
CC(C)OC(=O)c1c(N)n(CC2CCCO2)c2nc3ccccc3nc12 (configuration not stated),.,.,.,.,.,16
O=C1NC(=O)[C@]2(Cc3ccccc3N3CCN(c4ccccc4)CC32)C(=O)N1Cc1ccccc1 (some centres not stated),.,.,.,.,65,.
NC(Cc1nc2ccccc2[nH]1)c1ccc(Cl)cc1 (configuration not stated),.,.,.,.,88,.
O=[N+]([O-])c1ccc(NC2CCCC2)c2ccncc12,.,.,.,.,.,.
COc1ccccc1/C=C1\C(=O)NC(=S)N(c2ccccc2)C1=O,.,.,.,.,.,.
COc1cc2c(cc1O)C[C@H]1NCCc3cc4c(c-2c31)OCO4,38,.,.,.,.,.
CCOc1ccccc1N1C(=O)NC(=O)C(CCc2ccncc2)(CCc2ccncc2)C1=O,.,.,.,.,.,.
c1ccc(-c2ccc(-c3n(-c4ccccn4)c4ccccc4[n+]3-c3ccccn3)cc2)cc1,.,.,.,/,.,.
CC1(C)CN=C(NCc2ccccc2)S1,.,.,.,.,.,23
SMILES,FID counter,HSF1 inhib,NS3 helicase inh,HCV core dimer,HSF1 activator,HSP90 refold inh
C=CCN1CCc2cccc3c2[C@H]1Cc1ccc(O)c(O)c1-3,.,.,.,.,95,.
CN1CCN(C(=O)COc2ccc(N(C)S(=O)(=O)c3ccc(F)cc3)cc2)CC1,.,.,.,.,.,.
CCC1CN1P1(=O)OCC(C)([N+](=O)[O-])CO1 (configuration not stated),/,.,/,/,.,/
COc1cc(C=C2C(=O)NC(=O)NC2=O)ccc1OCc1ccc([N+](=O)[O-])cc1,.,/,.,/,/,.
Cc1cccc(CN2CCCN(Cc3ccc(Cl)cc3)S2(=O)=O)c1,.,.,.,.,.,.
COc1ccccc1-n1c(Cc2ccccc2)nc2ccccc2c1=O,.,.,.,.,.,.
CC(C)n1c(=O)c(C=Nc2ccc(Cl)cc2)c(O)n(Cc2ccco2)c1=O,.,.,47,.,.,.
C=C(C=O)CC1CC(O)[C@]2(C)OC3CC4OC5C[C@]6(C)O[C@]7(C)CCC8OC9C[C@]%10(C)OC%11C(C)=CC(=O)OC%11CC%10OC9C[C@@H](C)C8OC7CC6O[C@]5(C)CC5OC5C4OC3CC2O1 (some centres not stated),.,?,.,49,.,.
C/C1=C\[C@@H](C)C/C=C/[C@H]2[C@@H]3O[C@]3(C)[C@@H](C)[C@H]3[C@H](Cc4c[nH]c5ccccc45)NC(=O)[C@]32C(=O)/C=C/C(=O)[C@@H]1O,.,.,.,.,111,.
O=C1CC(N2CC=C(c3ccc(F)cc3)CC2)C(=O)N1c1ccc(F)cc1 (configuration not stated),.,-70.6,.,.,.,.
COC1C(C)OC(OC2CC(C)(O)Cc3cc4c(c(O)c32)C(=O)c2c(O)cc3c(c2C4=O)OC2OC3(C)C(O)C(N(C)C)C2O)C(OC)C1(C)OC (configuration not stated),/,71.3,/,/,71.3,/
COc1cccc(N=Cc2c(O)n(Cc3ccco3)c(=O)[nH]c2=O)c1,.,.,.,.,.,.
COc1cc(/C=C(/C)[N+](=O)[O-])ccc1OCc1ccccc1Cl,.,.,.,.,128,.
N/C(=N\[N+](=O)[O-])N1CCN(C(=O)c2ccccn2)CC1,.,.,.,.,.,.
COc1cc(C(O)CNC(C)C)cc(F)c1OC (configuration not stated),/,.,/,.,.,/
CC1(C)CN=C(Nc2nc3ccccc3s2)S1,.,.,.,.,54,.
CC(=O)OC(C)(C)/C=C/C(=O)[C@](C)(O)[C@H]1[C@H](O)C[C@@]2(C)[C@@H]3CC=C4[C@H](C[C@H](O)C(=O)C4(C)C)[C@]3(C)C(=O)C[C@]12C,.,/,.,/,/,.
Cc1nc2ccccc2c(=O)n1-c1ccc(-c2ccccc2)cc1,.,.,.,.,.,.
Cc1ccc(-n2nc(C)c3c2NC(=O)CSC3c2ccc3c(c2)OCO3)cc1 (configuration not stated),.,-62.7,.,.,.,.
